The source of these data is ChEMBL document CHEMBL4325886, “Synthesis and SAR studies of novel benzodiazepinedione-based inhibitors of Clostridium difficile (C. difficile) toxin B (TcdB)” (Bioorg Med Chem Lett, 2018).

In one series the target is Toxin A (Clostridioides difficile, UniProt P16154). As to the kind of experiment: Inhibition of Clostridium difficile toxin A […] CHO cells assessed as reduction in caspase 3/7 activation pre-incubated for 1 hr before TcdA addition by luminescence based assay. The series is classed as cell-based.
Chain of Toxin A (P16154 whole entry, the tested form may be a part): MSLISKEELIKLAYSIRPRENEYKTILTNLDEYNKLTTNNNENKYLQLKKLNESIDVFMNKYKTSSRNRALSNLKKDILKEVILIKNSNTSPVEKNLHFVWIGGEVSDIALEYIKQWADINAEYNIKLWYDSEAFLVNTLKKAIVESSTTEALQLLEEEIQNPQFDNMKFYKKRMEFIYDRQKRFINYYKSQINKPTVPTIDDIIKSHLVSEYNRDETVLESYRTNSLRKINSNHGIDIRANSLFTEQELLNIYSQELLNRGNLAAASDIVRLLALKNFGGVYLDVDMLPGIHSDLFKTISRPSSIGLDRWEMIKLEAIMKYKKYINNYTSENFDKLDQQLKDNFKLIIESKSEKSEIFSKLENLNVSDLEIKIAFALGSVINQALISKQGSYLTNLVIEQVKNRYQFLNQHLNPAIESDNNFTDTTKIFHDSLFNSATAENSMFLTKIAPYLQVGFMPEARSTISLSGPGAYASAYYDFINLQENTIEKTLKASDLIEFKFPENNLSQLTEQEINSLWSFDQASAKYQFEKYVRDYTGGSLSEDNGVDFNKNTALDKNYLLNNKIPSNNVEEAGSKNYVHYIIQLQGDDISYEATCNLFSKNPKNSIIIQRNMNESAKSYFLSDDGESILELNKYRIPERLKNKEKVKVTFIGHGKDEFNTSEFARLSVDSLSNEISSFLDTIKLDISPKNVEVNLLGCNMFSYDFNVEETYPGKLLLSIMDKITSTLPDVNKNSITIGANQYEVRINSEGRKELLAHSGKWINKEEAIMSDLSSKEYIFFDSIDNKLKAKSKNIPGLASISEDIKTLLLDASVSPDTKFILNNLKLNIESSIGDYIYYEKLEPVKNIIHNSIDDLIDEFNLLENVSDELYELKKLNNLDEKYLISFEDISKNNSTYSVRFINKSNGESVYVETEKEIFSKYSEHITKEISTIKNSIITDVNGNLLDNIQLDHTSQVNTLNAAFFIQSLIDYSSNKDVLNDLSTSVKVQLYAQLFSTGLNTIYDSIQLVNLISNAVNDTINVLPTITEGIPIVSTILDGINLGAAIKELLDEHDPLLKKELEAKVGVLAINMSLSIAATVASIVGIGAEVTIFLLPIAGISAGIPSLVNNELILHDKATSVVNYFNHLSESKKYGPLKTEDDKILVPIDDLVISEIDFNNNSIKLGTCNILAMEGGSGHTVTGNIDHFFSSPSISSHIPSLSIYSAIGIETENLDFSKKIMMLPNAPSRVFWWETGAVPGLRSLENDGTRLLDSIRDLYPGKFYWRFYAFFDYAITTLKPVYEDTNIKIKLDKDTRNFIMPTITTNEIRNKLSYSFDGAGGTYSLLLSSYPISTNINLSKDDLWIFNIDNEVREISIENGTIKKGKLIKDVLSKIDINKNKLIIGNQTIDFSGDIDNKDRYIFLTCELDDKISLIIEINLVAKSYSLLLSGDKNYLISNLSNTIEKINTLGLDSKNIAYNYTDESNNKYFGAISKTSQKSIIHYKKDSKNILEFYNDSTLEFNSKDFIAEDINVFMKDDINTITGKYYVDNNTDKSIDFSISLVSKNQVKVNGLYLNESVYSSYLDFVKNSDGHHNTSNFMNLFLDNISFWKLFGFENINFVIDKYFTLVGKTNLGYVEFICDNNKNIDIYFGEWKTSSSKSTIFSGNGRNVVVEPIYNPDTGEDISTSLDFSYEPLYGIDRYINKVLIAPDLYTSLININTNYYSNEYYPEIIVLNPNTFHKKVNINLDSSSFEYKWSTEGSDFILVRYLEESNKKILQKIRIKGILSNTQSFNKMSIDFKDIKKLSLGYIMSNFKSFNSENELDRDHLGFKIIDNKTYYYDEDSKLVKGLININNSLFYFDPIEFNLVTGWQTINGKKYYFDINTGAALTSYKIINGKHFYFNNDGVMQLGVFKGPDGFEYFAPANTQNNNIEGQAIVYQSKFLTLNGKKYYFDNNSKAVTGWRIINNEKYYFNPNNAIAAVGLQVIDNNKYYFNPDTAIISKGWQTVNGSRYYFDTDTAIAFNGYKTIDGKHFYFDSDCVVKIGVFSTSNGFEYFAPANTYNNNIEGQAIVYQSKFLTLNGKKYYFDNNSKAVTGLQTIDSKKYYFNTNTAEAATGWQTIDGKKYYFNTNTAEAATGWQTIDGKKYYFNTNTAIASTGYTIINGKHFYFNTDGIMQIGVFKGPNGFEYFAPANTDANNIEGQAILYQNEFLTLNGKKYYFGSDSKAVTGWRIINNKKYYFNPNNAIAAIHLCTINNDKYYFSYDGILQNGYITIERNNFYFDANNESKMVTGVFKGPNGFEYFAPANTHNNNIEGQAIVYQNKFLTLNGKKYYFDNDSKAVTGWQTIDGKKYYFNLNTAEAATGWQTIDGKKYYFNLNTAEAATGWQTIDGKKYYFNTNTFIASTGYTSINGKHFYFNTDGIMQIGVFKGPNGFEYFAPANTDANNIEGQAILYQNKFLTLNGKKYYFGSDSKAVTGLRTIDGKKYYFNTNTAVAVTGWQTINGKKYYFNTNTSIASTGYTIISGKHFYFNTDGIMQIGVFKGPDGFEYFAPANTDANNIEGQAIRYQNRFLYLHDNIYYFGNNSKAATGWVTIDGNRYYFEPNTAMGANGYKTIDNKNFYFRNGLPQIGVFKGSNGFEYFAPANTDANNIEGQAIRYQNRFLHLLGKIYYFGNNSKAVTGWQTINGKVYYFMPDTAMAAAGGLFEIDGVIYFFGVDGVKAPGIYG
The target of series [1] is T1, Toxin B (Clostridioides difficile, UniProt P18177). As to the kind of experiment: Inhibition of C-terminal 6-His tagged recombinant Clostridium difficile toxin B glucosyltransferase domain assessed as reduction in UDP-glucose hydrolysis activity using UDP-glucose substrate and ADP Alexa633 tracer incubated for 3 hrs by fluorescence polarization assay. On the technique in general: Polarisation of emitted light reports the rotation of a fluorescent probe.
T1 sequence (P18177 whole entry, the tested form may be a part): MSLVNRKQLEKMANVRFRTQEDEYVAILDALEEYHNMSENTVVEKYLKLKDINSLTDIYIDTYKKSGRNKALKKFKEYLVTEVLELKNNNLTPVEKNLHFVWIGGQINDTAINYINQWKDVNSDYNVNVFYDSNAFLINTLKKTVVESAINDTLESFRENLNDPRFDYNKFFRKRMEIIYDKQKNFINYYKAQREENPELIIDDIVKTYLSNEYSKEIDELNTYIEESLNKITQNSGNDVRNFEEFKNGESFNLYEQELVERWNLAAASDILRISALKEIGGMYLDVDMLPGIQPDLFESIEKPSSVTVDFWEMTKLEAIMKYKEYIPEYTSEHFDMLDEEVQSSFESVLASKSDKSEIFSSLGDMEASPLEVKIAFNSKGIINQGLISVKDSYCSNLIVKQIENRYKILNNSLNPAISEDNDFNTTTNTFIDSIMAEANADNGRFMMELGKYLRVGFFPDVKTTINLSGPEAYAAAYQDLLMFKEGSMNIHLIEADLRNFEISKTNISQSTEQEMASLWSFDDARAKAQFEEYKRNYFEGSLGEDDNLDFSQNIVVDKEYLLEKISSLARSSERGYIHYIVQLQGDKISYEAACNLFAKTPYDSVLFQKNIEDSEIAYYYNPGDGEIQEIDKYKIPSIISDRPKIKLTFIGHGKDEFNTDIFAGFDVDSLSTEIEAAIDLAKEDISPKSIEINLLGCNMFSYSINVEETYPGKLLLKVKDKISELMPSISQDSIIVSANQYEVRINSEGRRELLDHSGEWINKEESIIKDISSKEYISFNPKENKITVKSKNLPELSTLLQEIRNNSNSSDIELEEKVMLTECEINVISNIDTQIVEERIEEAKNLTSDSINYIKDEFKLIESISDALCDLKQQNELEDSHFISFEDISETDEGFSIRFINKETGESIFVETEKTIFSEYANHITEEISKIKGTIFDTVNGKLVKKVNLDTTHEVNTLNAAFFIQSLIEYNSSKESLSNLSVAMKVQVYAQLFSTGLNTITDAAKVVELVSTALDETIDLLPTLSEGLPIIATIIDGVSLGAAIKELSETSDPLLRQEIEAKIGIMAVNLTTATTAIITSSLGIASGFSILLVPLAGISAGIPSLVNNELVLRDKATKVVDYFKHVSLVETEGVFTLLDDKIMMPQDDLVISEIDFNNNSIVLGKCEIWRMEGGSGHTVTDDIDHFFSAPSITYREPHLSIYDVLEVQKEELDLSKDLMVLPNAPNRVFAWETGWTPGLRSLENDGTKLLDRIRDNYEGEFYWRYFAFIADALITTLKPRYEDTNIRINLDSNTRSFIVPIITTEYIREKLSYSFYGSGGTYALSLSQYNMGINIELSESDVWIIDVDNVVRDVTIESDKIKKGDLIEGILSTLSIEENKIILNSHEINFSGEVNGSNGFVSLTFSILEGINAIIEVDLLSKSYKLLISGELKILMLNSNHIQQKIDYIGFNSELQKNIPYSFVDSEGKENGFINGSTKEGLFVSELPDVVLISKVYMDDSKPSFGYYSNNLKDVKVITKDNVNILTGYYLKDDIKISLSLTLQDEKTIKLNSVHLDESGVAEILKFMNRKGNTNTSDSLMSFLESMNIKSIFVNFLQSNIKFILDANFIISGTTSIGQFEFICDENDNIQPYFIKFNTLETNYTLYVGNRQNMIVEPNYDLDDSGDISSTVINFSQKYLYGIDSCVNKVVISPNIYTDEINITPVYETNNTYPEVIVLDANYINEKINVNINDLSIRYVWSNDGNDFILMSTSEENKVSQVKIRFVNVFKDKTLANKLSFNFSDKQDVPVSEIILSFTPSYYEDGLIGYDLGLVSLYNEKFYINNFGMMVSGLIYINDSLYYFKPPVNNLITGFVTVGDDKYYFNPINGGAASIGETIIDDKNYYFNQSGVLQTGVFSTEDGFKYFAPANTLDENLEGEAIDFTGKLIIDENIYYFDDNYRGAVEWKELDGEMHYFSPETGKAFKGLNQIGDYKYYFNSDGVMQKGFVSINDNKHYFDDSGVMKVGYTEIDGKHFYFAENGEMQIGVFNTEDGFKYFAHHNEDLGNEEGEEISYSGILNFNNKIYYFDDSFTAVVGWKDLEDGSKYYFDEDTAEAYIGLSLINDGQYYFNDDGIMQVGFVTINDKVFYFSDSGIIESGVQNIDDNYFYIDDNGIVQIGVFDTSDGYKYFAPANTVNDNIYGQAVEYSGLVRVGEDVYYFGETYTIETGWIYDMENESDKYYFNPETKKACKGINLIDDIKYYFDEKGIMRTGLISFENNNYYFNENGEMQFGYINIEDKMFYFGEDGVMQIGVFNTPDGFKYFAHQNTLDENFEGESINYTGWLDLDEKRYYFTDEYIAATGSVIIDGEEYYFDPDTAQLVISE

Series [2] in a line: Metabolic stability in human liver microsomes assessed as parent compound remaining after 15 mins. In kind it is ADME, Microsome. The following applies: read-out: Stability. A general note: Microsomes from liver hold many membrane-bound enzymes, among them those of drug oxidation.
Series [3] in a line: Metabolic stability in mouse liver microsomes assessed as parent compound remaining after 15 mins. In kind it is ADME, Microsome. The following applies: read-out: Stability.
For series [4], the target named is T1, Toxin B. As to the kind of experiment: Inhibition of Clostridium difficile toxin B […] CHO cells assessed as reduction in caspase 3/7 activation pre-incubated for 1 hr before TcdB addition by luminescence based assay. In kind it is cell-based.
The nature of series [5]: Metabolic stability in mouse plasma assessed as parent compound remaining after 2 hrs. In kind it is ADME, cell-free. In short, it runs like this:
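Compound incubated in mouse plasma for 2 h. Parent compound remaining was measured, and the carboxylic acid hydrolysis product was also monitored.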

A word on the IC50: it is the midpoint of a concentration-inhibition curve. For `Cc1cc(CN2C(=O)c3ccc(Cl)cc3NC(=O)[C@H]2Cc2ccccn2)ccc1C(=O)Nc1ccc(C(F)(F)F)cn1`, the IC50 at Toxin A came out at 2400 nM; on Toxin B [1], 20 nM; on Toxin B [4], 170 nM. The figures for the remaining at 0.25 h in series [2] and in series [3] were 100% and 99%, respectively.

In the case of `O=C(Nc1ccc(F)cn1)c1ccc(CN2C(=O)c3ccc(Cl)cc3NC(=O)[C@H]2Cc2ccccn2)cc1Cl`, the IC50 was 1800 nM at Toxin A, 4 nM on Toxin B [1] and 130 nM on Toxin B [4]. Further, the remaining at 0.25 h amounted to 88% in series [2] and 69% in series [3].

As for `COc1cc(CN2C(=O)c3ccc(Cl)cc3NC(=O)[C@H]2Cc2ccccn2)ccc1C(=O)Nc1ccc(C(F)(F)F)cn1`, the IC50 is 31000 nM on Toxin A, 41 nM at Toxin B [1] and 660 nM on Toxin B [4]. For the same molecule, the remaining at 0.25 h worked out at 100% in series [2] and 83% in series [3].

Regarding `O=C(O)c1ccc(CN2C(=O)c3ccc(Cl)cc3NC(=O)[C@H]2Cc2ccccn2)cc1`, on Toxin B [1], the IC50 came out at 180 nM.

As to `Cn1ccnc1C(=O)c1ccc(CN2C(=O)c3ccc(Cl)cc3NC(=O)[C@H]2Cc2ccccn2)cc1`, the IC50 was more than 100000 nM on Toxin A, 190 nM at Toxin B [1] and more than 100000 nM on Toxin B [4]. The remaining at 0.25 h in series [2] amounted to 49%; in series [3] it was 33%.

On to `Cc1cnc(NC(=O)c2ccc(CN3C(=O)c4ccc(Cl)cc4NC(=O)[C@H]3Cc3ccccn3)cc2Cl)cn1`, for which the IC50 at Toxin A is 2100 nM; on Toxin B [1], 9 nM; on Toxin B [4], 220 nM. Further, the values for the remaining at 0.25 h in series [2] and in series [3] were 81% and 79%, respectively.

For the molecule `Cc1ccc(NC(=O)c2ccc(CN3C(=O)c4ccc(Cl)cc4NC(=O)[C@H]3Cc3ccccn3)cc2Cl)nc1`, the results for the IC50 on Toxin A, on Toxin B [1] and at Toxin B [4] were 580 nM, 5 nM and 24 nM, respectively. Moreover, the remaining at 0.25 h in series [2] and in series [3] was 57% throughout.

For the molecule `O=C(O)c1c(Cl)cc(CN2C(=O)c3ccc(Cl)cc3NC(=O)[C@H]2Cc2ccccn2)cc1Cl`, the IC50 on Toxin B [1] stood at 7400 nM.

In the case of `O=C(c1ccc(CN2C(=O)c3ccc(Cl)cc3NC(=O)[C@H]2Cc2ccccn2)cc1)c1cccn2ncnc12`, the IC50 on Toxin B [1] came to 61 nM; on Toxin B [4], 1600 nM. Also, the remaining at 0.25 h was found to be 15% in series [2] and 44% in series [3].

In the case of `COc1cc(CN2C(=O)c3ccc(Cl)cc3NC(=O)[C@H]2Cc2ccccn2)ccc1C(=O)Nc1ccc(F)cn1`, the IC50 at Toxin A stood at 17000 nM; on Toxin B [1], 14 nM; at Toxin B [4] it was 1100 nM. The remaining at 0.25 h was 94% in series [2] and 67% in series [3].

As for `O=C(c1ccc(CN2C(=O)c3ccc(Cl)cc3NC(=O)[C@H]2Cc2ccccn2)cc1)c1cccn2ccnc12`, the IC50 was 8100 nM on Toxin A, 8 nM on Toxin B [1] and 660 nM on Toxin B [4]. Besides, the remaining at 0.25 h in series [2] was 44%; in series [3] it was 27%.

As to `COc1cnc(NC(=O)c2ccc(CN3C(=O)c4ccc(Cl)cc4NC(=O)[C@H]3Cc3ccccn3)cc2C)nc1`, the IC50 worked out at 690 nM on Toxin A, 4 nM on Toxin B [1] and 29 nM on Toxin B [4]. Besides, the remaining at 0.25 h in series [2] turned out to be 82%; in series [3] it was 39%.

For the molecule `COc1ccc(NC(=O)c2ccc(CN3C(=O)c4ccc(Cl)cc4NC(=O)[C@H]3Cc3ccccn3)cc2C)nc1`, the IC50 at Toxin A came to 480 nM; on Toxin B [1], 10 nM; on Toxin B [4] it was 71 nM. Further, the values for the remaining at 0.25 h in series [2] and in series [3] were 68% and 51%, respectively.

For `O=C(c1ccc(CN2C(=O)c3ccc(Cl)cc3NC(=O)[C@H]2Cc2ccccn2)cc1)c1ccccn1`, the IC50 at Toxin A was 37000 nM; on Toxin B [1], 45 nM; at Toxin B [4], 4200 nM. Besides, the values for the remaining at 0.25 h in series [2] and in series [3] were 64% and 79%, respectively.

Regarding `Cc1ccc(NC(=O)c2ccc(CN3C(=O)c4ccc(Cl)cc4NC(=O)[C@H]3Cc3ccccn3)cc2C)nc1`, the IC50 was determined as 860 nM on Toxin A, 7 nM on Toxin B [1] and 61 nM on Toxin B [4]. Moreover, the remaining at 0.25 h amounted to 61% in series [2] and 31% in series [3].

As for `Cc1cnc(NC(=O)c2ccc(CN3C(=O)c4ccc(Cl)cc4NC(=O)[C@H]3Cc3ccccn3)cc2C)nc1`, the IC50 on Toxin A amounted to 3000 nM; on Toxin B [1], 4 nM; on Toxin B [4], 130 nM. Also, the remaining at 0.25 h was determined as 74% in series [2] and 44% in series [3].

For the molecule `O=C(c1ccc(CN2C(=O)c3ccc(Cl)cc3NC(=O)[C@H]2Cc2ccccn2)cc1)c1c[nH]c2cccnc12`, the IC50 on Toxin A was found to be 18000 nM; on Toxin B [1], 2 nM; at Toxin B [4], 1800 nM. Besides, the remaining at 0.25 h in series [2] came out at 87%; in series [3], 93%.

As for `COc1cnc(NC(=O)c2ccc(CN3C(=O)c4ccc(Cl)cc4NC(=O)[C@H]3Cc3ccccn3)cc2Cl)nc1`, the IC50 amounted to 920 nM at Toxin A, 4 nM at Toxin B [1] and 53 nM on Toxin B [4]. The remaining at 0.25 h is 73% in series [2] and 38% in series [3].

For `COc1ccc(NC(=O)c2ccc(CN3C(=O)c4ccc(Cl)cc4NC(=O)[C@H]3Cc3ccccn3)cc2OC)nc1`, the results for the IC50 at Toxin A, at Toxin B [1] and on Toxin B [4] were 1100 nM, 5 nM and 130 nM, respectively. The remaining at 0.25 h came out at 78% in series [2] and 71% in series [3].

On to `Cc1cc(CN2C(=O)c3ccc(Cl)cc3NC(=O)[C@H]2Cc2ccccn2)ccc1C(=O)Nc1ccc(C#N)cn1`, for which the IC50 on Toxin B [1] was 3 nM; at Toxin B [4], 78 nM. The remaining at 0.25 h in series [2] was found to be 90%; in series [3], 70%.

As for `Cc1ccnc(C(=O)c2ccc(CN3C(=O)c4ccc(Cl)cc4NC(=O)[C@H]3Cc3ccccn3)cc2)c1`, the IC50 on Toxin B [1] worked out at 74 nM. Also, the values for the remaining at 0.25 h in series [2] and in series [3] were 26% and 48%, respectively.

For the molecule `COc1cnc(NC(=O)c2ccc(CN3C(=O)c4ccc(Cl)cc4NC(=O)[C@H]3Cc3ccccn3)cc2Cl)cn1`, the figures for the IC50 on Toxin A, at Toxin B [1] and on Toxin B [4] were 3400 nM, 21 nM and 490 nM, respectively. Further, the remaining at 0.25 h in series [2] was 100%; in series [3], 68%.

As to `COc1ccc(NC(=O)c2ccc(CN3C(=O)c4ccc(Cl)cc4NC(=O)[C@H]3Cc3ccccn3)cc2Cl)nc1`, the IC50 on Toxin A is 760 nM; at Toxin B [1], 5 nM; on Toxin B [4], 61 nM. Further, the remaining at 0.25 h in series [2] was 100%; in series [3] it was 71%. Besides, in series [5] (read-out: Stability), the remaining at 2 h worked out at 100%.

For the molecule `Cc1ccc(C(=O)c2ccc(CN3C(=O)c4ccc(Cl)cc4NC(=O)[C@H]3Cc3ccccn3)cc2)nc1`, the IC50 turned out to be 23000 nM on Toxin A, 38 nM on Toxin B [1] and 5900 nM at Toxin B [4]. In addition, the remaining at 0.25 h in series [2] amounted to 57%; in series [3], 68%.

On to `Cc1cc(CN2C(=O)c3ccc(Cl)cc3NC(=O)[C@H]2Cc2ccccn2)ccc1C(=O)Nc1ccc(F)cn1`, for which the IC50 came to 860 nM on Toxin A, 8 nM on Toxin B [1] and 62 nM on Toxin B [4]. For the same molecule, the remaining at 0.25 h was determined as 85% in series [2] and 60% in series [3].

With `COc1cnc(NC(=O)c2ccc(CN3C(=O)c4ccc(Cl)cc4NC(=O)[C@H]3Cc3ccccn3)cc2)nc1`, in series [5] (2 h), the Stability entry was “Unstable”. Besides, the IC50 on Toxin B [4] was determined as 3 nM.

On to `N#Cc1ccc(NC(=O)c2ccc(CN3C(=O)c4ccc(Cl)cc4NC(=O)[C@H]3Cc3ccccn3)cc2Cl)nc1`, for which the IC50 turned out to be 8 nM on Toxin B [1] and 52 nM at Toxin B [4]. Moreover, the values for the remaining at 0.25 h in series [2] and in series [3] were 90% and 84%, respectively.

Regarding `Cc1cccc(C(=O)c2ccc(CN3C(=O)c4ccc(Cl)cc4NC(=O)[C@H]3Cc3ccccn3)cc2)n1`, at Toxin B [1], the IC50 came out at 340 nM. The results for the remaining at 0.25 h in series [2] and in series [3] were 25% and 3%, respectively.

Consider `Cn1cc(C(=O)c2ccc(CN3C(=O)c4ccc(Cl)cc4NC(=O)[C@H]3Cc3ccccn3)cc2)c2ncccc21`, for which the IC50 at Toxin A came to 5300 nM; at Toxin B [1], 6 nM; on Toxin B [4] it was 330 nM. Moreover, the remaining at 0.25 h was 67% in series [2] and 76% in series [3].

In the case of `Cc1cnc(NC(=O)c2ccc(CN3C(=O)c4ccc(Cl)cc4NC(=O)[C@H]3Cc3ccccn3)cc2Cl)nc1`, the IC50 at Toxin A was 1500 nM; on Toxin B [1] it was 4 nM; at Toxin B [4], 130 nM. For the same molecule, the remaining at 0.25 h in series [2] stood at 79%; in series [3], 33%.

For `Cn1cnc(C(=O)c2ccc(CN3C(=O)c4ccc(Cl)cc4NC(=O)[C@H]3Cc3ccccn3)cc2)c1`, the figures for the IC50 at Toxin A, on Toxin B [1] and at Toxin B [4] were more than 100000 nM, 230 nM and more than 100000 nM, respectively. Moreover, the remaining at 0.25 h in series [2] turned out to be 44%; in series [3] it was 16%.

On to `COc1cc(CN2C(=O)c3ccc(Cl)cc3NC(=O)[C@H]2Cc2ccccn2)ccc1C(=O)Nc1ccc(C)cn1`, for which the results for the IC50 at Toxin A, at Toxin B [1] and on Toxin B [4] were 11000 nM, 9 nM and 1900 nM, respectively. The remaining at 0.25 h came to 62% in series [2] and 49% in series [3].

As for `O=C(O)c1ccc(CN2C(=O)c3ccc(Cl)cc3NC(=O)[C@H]2Cc2ccccn2)cc1Cl`, the IC50 on Toxin B [1] was found to be 480 nM.
